Assay outcomes as filed in PubChem.
mIAP block – blocks mouse intestinal alkaline phosphatase; purified mouse IAP, CDP-Star luminescence, 30 min; inhibition, % at 10 µM; 330,000 tested, 0.2% active;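 active = inhibition of at least 40% at 10 µM in the primary screen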;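 also: plate controls were DMSO with enzyme for no effect and no enzyme wells for full effect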
hIAP inh – blocks human intestinal alkaline phosphatase; AID 2544; purified IAP, CDP-Star luminescence, 30 min; inhibition, % at 10 µM; 330,000 tested, 0.12% active;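 active = inhibition reaching a set limit with compound at 10 µM in the primary screen, cut at about 35% in these data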;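 also: plate controls were DMSO wells with enzyme for no effect and no-enzyme buffer wells for full effect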
Target sequence (P09923 whole entry, looked up): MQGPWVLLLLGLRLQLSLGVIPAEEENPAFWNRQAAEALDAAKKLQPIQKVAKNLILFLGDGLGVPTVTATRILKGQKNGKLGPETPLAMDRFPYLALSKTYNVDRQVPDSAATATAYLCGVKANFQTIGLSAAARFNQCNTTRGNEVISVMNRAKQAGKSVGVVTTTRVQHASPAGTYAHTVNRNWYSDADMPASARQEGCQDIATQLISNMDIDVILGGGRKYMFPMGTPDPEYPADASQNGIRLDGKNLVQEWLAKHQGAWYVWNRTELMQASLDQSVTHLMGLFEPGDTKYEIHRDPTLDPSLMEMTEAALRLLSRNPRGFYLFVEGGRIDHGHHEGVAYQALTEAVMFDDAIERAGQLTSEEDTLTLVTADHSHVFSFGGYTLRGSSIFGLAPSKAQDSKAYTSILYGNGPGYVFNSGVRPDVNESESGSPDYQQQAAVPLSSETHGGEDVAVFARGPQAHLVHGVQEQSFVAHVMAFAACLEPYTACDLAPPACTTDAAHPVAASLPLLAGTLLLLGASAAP
hIAP act – human IAP activation | P09923 | purified human IAP, CDP-Star luminescence, 30 min; active compounds read high; 1 = vehicle-only enzyme, 0 = enzyme-free background | activation factor at 10 µM | 330,000 tested, 0.16% active | AID 2524;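 active = activation factor of the enzyme at least 2-fold when tested at 20 µM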
bIAP inh – blocks bovine intestinal alkaline phosphatase activity; 190,000 tested, under 10 active; inhibition, % at 20 µM; purified bovine IAP, CDP-star luminescence, 30 min;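 active = over 50% inhibition of intestinal alkaline phosphatase at 20 µM in the single-dose screen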
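Assay system: bovine IAP enzyme; medium: DEA buffer 100 mM, pH 9.8, with MgCl2 1.0 mM, ZnCl2 0.02 mM; doses: 20 µM single dose; incubation: enzyme reaction for 30 min at room temperature; detection: CDP-star luminescence signal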
mIAP activ – mouse IAP activation; activation factor at 10 µM; muIAP, CDP-Star luminescence, 30 min; active compounds read high; 1 = vehicle-only enzyme signal, 0 = enzyme-free wells; 330,000 tested, 0.24% active; AID 2805;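 active = activation factor of at least 2 at 20 µM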
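Assay system: mouse IAP enzyme; Reagent: CDP-Star chemiluminescent phosphatase substrate; Compound: DMSO-dissolved test compounds; Incubation: 30 min, room temperature; Technique: luminescence from enzymatic CDP-Star hydrolysis; Controls: DMSO-only wells and no-enzyme negative control.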
bIAP activator – increases bovine intestinal alkaline phosphatase activity | purified bovine IAP, CDP-star luminescence, 30 min; active compounds read high; fold of DMSO-control signal, blank-subtracted | 200,000 tested, 0.17% active | activation factor at 20 µM;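 active = activation factor of 2 or more at 20 µM, a signal rise over negative controls twice the positive control's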
mIAP inh confirm – mouse IAP inhibition confirmation | shares compounds with mIAP block | 11,000 tested, 4.7% active | purified mouse IAP, CDP-Star luminescence, 30 min | AID 434971 | inhibition, % at 10 µM;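 active = inhibition of at least 40% at 10 µM in either of the two replicates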;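 also: plate controls were DMSO wells with enzyme for no effect and buffer wells lacking enzyme for full effect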
Numbers without * were called inactive; nt = not tested or not shown. A selection: hits, their analogues and other compounds. The true share with any hit is near 0.72%.

SMILES	mIAP block	hIAP inh	hIAP act	bIAP inh	mIAP activ	bIAP activator	mIAP inh confirm
NS(=O)(=O)c1ccc(CCNCC(=O)N2CCC(Cc3ccccc3)CC2)cc1	6	-14	1.1	nt	0.94	nt	nt
Cc1ccc2[nH]c3c(NCc4ccccc4)ncnc3c2c1	-204	-51	1.5	nt	3*	nt	-149
Cc1cccc(NC(=O)NC2CCCCCCC2)c1	-118	-35	1.3	nt	2.2*	nt	-145
O=C(Nc1ccc(F)cc1)Nc1ccc(S(=O)(=O)N2CCCC2)cc1	-93	-2	1	nt	1.9	nt	nt
O=C1NN(c2cccc(Br)c2)C(=O)/C1=C/c1ccc(-c2cc([N+](=O)[O-])ccc2O)o1	45*	35	0.65	nt	0.55	nt	47*
Cc1cccc(-c2n[nH]c(=S)n2/N=C/C=C/c2ccco2)c1	46*	-8	1.1	nt	0.54	nt	53*
O=C(N/N=C/c1cccc(O)c1)c1cc(-c2ccccc2)nc2ccccc12	13	-2	1	nt	0.87	nt	nt
Cc1sc2nc(SCC(=O)Nc3cccc(S(N)(=O)=O)c3)[nH]c(=O)c2c1C	51*	3	0.97	nt	0.49	nt	62*
O=C(Nc1ccc(Cl)cc1)NC1CCCCC1	-16	-9	1.1	-9	1.2	1.1	nt
CC(C)[C@H](NC(=O)c1ccccc1)C(=O)OCC(=O)c1c(N)n(C)c(=O)n(C)c1=O	-13	3	0.97	nt	1.1	nt	nt
COc1cc(C2C=C(c3cccs3)Nc3ncnn32)cc(OC)c1OC (stereo unspecified)	nt	nt	nt	-8	nt	1.1	nt
CCC1CCC(NC(=O)Nc2cccc(OC)c2)CC1 (stereo unspecified)	-120	-19	1.2	-14	2.2*	1.1	-137
COc1ccc(S(=O)(=O)N(C)C[C@H]2Oc3ccc(NC(=O)NC(C)C)cc3C(=O)N([C@H](C)CO)C[C@@H]2C)cc1	-43	-12	1.1	nt	1.4	nt	nt
COc1cccc(NC(=O)CN(C)C(=O)c2ccc3c(c2)C(=O)N(CCC(C)C)C3=O)c1	-10	10	0.9	nt	1.1	nt	nt
O=C(NCc1ccco1)c1cc([N+](=O)[O-])ccc1N1CCOCC1	-16	-10	1.1	-6	1.2	1.1	nt
CNC(=O)c1cccc(NC(=O)c2ccccc2OCc2ccccc2)c1	-3	-11	1.1	nt	1	nt	nt
C=CCn1c(SCC(=O)c2ccc(O)c(O)c2)nnc1-c1cccnc1	57*	13	0.87	nt	0.43	nt	63*
c1ccc2[nH]c(SCc3cn4ccccc4n3)nc2c1	-6	-46	1.5	-41	1.1	1.4	nt
O=C(NCCO)Nc1ccc2nc(-c3ccco3)c(-c3ccco3)nc2c1	42*	-6	1.1	7	0.58	0.9	49*
Oc1cccc(O)c1O	52*	0	1	nt	0.48	nt	58*
